# Assay results: ChEMBL document CHEMBL1134139, “Synthesis and biological activity of novel macrocyclic antifungals. modification of the tyrosine moiety of the lipopeptidolactone FR901469” (2001)
# Numbered stars: 1 amine (or outer) side, 2 acyl side, 3 side chain; on linkers, the order of the positions; unused ones are H or OH. Bridge positions count the residues as written; N and C are the ends. Square brackets hold non-standard residues; d marks the D form. Peptide text beside a SMILES is read from it. ξ: configuration not given here. X2 = O=C(CCC(=O)N1CCNCC1)Nc1cc(C[C@H](N[*:1])C(=O)[*:2])ccc1O; X3 = O=C(O)CCC(=O)Nc1cc(C[C@H](N[*:1])C(=O)[*:2])ccc1O; Gln(3R-OH) = NC(=O)C[C@@H](O)[C@H](N)C(=O)O; X1 = CCCCCCCCCCCCC[C@H](CC(=O)[*:1])O[*:2]; Pro(3S-OH) = O=C(O)[C@H]1NCC[C@@H]1O; Hyp = O=C(O)[C@@H]1C[C@@H](O)CN1; Orn = NCCC[C@H](N)C(=O)O; ξA = CC(N)C(=O)O
# Columns and labels:
# Mus musculus [1] = test: Compound was evaluated in vivo for antifungal activity and efficacy in disseminated murine candidiasis was determined; type: functional
# Aspergillus fumigatus [2] = test: In vitro antifungal activity against Aspergillus fumigatus 8004 by broth microdilution method; type: functional
# Summary of the method: (§1)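 Broth microdilution run to NCCLS M27-A guidelines. MIC read per that standard.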
# Aspergillus fumigatus [3] = test: In vitro antifungal activity against Aspergillus fumigatus FP1305 by broth microdilution method; type: functional; summary of the method: as §1
# Candida albicans [4] = test: In vitro antifungal activity against Candida albicans 13004 by broth microdilution method; type: functional; summary of the method: as §1
# Candida albicans [5] = test: In vitro antifungal activity against Candida albicans FP633 by broth microdilution method; type: functional; summary of the method: as §1
# Mus musculus [6] = species on record: Mus musculus; test: Ability to hemolyze ICR mouse RBCs at 1 mg/mL using microtiter red blood cell hemolysis assay.
# Candida albicans [7] = test: In vitro antifungal activity against Candida albicans FP579 by agar dilution method using Sabouraud Dextrose agar.; type: functional
# Summary of the method: (§2)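 Agar dilution on Sabouraud Dextrose agar. MIC taken as the lowest concentration that inhibits visible growth.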
# Candida albicans [8] = test: In vitro Antifungal activity against Candida albicans FP633 by agar dilution method using Sabouraud Dextrose agar.; type: functional; summary of the method: as §2
# [9] = system: Meyerozyma guilliermondii; test: In vitro antifungal activity against Candida guilliermondii FP587 by agar dilution method using Sabouraud Dextrose agar.; type: functional; summary of the method: as §2
# Candida parapsilosis = test: In vitro antifungal activity against Candida parapsilosis 15001 by agar dilution method using Sabouraud Dextrose agar.; type: functional; details: Lodderomyces parapsilosis; summary of the method: as §2
# Candida tropicalis = test: In vitro antifungal activity against Candida tropicalis 8001 by agar dilution method using Sabouraud Dextrose agar.; type: functional; summary of the method: as §2
# [10] = Candida tropicalis, read-out: MIC
Structure (SMILES),ED50 (Mus musculus [1]) [mg/kg],MIC (Aspergillus fumigatus [2]) [µg/mL],MIC (Aspergillus fumigatus [3]) [µg/mL],MIC (Candida albicans [4]) [µg/mL],MIC (Candida albicans [5]) [µg/mL],Hemolytic activity (Mus musculus [6]) [%],MIC (Candida albicans [7]) [µg/mL],MIC (Candida albicans [8]) [µg/mL],MIC [9] [µg/mL],MIC (Candida parapsilosis) [µg/mL],MIC (Candida tropicalis) [µg/mL],MIC (Candida tropicalis; [10]) [µg/mL]
OC(Cn1cncn1)(Cn1cncn1)c1ccc(F)cc1F [FLUCONAZOLE],> 20,,,,,,,,,,,
CCCCCCCCCCCCC[C@H](CC(=O)N[C@@H](C(=O)N[C@H](C)C(=O)N[C@@H](Cc1ccc(O)c(NC(=O)[C@H](N)Cc2c[nH]cn2)c1)C(=O)N[C@H](C(=O)N1C[C@H](O)C[C@H]1C(=O)N[C@@H](C(=O)N[C@H](C(=O)N1CC[C@H](O)[C@H]1C(=O)N[C@H](C(=O)NCC(=O)N[C@@H](C(N)=O)[C@@H](C)O)[C@H](O)CC(N)=O)[C@@H](C)O)[C@@H](C)O)C(C)C)[C@@H](C)O)OC(=O)[C@@H](C)CCCN,,2,2,2,2,65,,,,,,
CCCCCCCCCCCCC[C@H](CC(=O)N[C@@H](C(=O)N[C@H](C)C(=O)N[C@@H](Cc1ccc(O)c(Cl)c1)C(=O)N[C@H](C(=O)N1C[C@H](O)C[C@H]1C(=O)N[C@@H](C(=O)N[C@H](C(=O)N1CC[C@H](O)[C@H]1C(=O)N[C@H](C(=O)NCC(=O)N[C@@H](C(N)=O)[C@@H](C)O)[C@H](O)CC(N)=O)[C@@H](C)O)[C@@H](C)O)C(C)C)[C@@H](C)O)OC(=O)[C@@H](C)CCCN,,,,,,97,0.78,0.39,0.78,0.78,0.78,0.78
CCCCCCCCCCCCC[C@H](CC(=O)N[C@@H](C(=O)N[C@H](C)C(=O)N[C@@H](Cc1ccc(O)c(NC(=O)CC[C@H](N)C(=O)O)c1)C(=O)N[C@H](C(=O)N1C[C@H](O)C[C@H]1C(=O)N[C@@H](C(=O)N[C@H](C(=O)N1CC[C@H](O)[C@H]1C(=O)N[C@H](C(=O)NCC(=O)N[C@@H](C(N)=O)[C@@H](C)O)[C@H](O)CC(N)=O)[C@@H](C)O)[C@@H](C)O)C(C)C)[C@@H](C)O)OC(=O)[C@@H](C)CCCN,1.02,1,0.5,0.5,0.5,60,,,,,,
CCCCCCCCCCCCC[C@H](CC(=O)N[C@@H](C(=O)N[C@H](C)C(=O)N[C@@H](Cc1ccc(O)cc1)C(=O)N[C@H](C(=O)N1C[C@H](O)C[C@H]1C(=O)N[C@@H](C(=O)N[C@H](C(=O)N1CC[C@H](O)[C@H]1C(=O)N[C@H](C(=O)NCC(=O)N[C@@H](C(N)=O)[C@@H](C)O)[C@H](O)CC(N)=O)[C@@H](C)O)[C@@H](C)O)C(C)C)[C@@H](C)O)OC(=O)[C@@H](C)CCCNC(C)=O,,,,,,5,0.78,0.39,0.78,1.56,1.56,1.56
CCCCCCCCCCCCC[C@@H]1CC(=O)N[C@@H]([C@@H](C)O)C(=O)N[C@H](C)C(=O)N[C@@H](Cc2ccc(O)c(NC(=O)CCN)c2)C(=O)N[C@@H](C(C)C)C(=O)N2C[C@H](O)C[C@H]2C(=O)N[C@@H]([C@@H](C)O)C(=O)N[C@@H]([C@@H](C)O)C(=O)N2CC[C@H](O)[C@H]2C(=O)N[C@@H]([C@H](O)CC(N)=O)C(=O)NCC(=O)N[C@@H]([C@@H](C)O)C(=O)N[C@@H](CCCN)C(=O)O1,,,,,,49,1.56,0.78,0.78,0.78,1.56,1.56
CCCCCCCCCCCCC[C@H](CC(=O)N[C@@H](C(=O)N[C@H](C)C(=O)N[C@@H](Cc1ccc(OCC(=O)NCCCn2ccnc2)cc1)C(=O)N[C@H](C(=O)N1C[C@H](O)C[C@H]1C(=O)N[C@@H](C(=O)N[C@H](C(=O)N1CC[C@H](O)[C@H]1C(=O)N[C@H](C(=O)NCC(=O)N[C@@H](C(N)=O)[C@@H](C)O)[C@H](O)CC(N)=O)[C@@H](C)O)[C@@H](C)O)C(C)C)[C@@H](C)O)OC(=O)[C@@H](C)CCCN.Cl,,2,1,2,1,53,,,,,,
CCCCCCCCCCCCC[C@@H]1CC(=O)N[C@@H]([C@@H](C)O)C(=O)NC(C)C(=O)N[C@@H](Cc2ccc(O)c(NC(=O)CCC(=O)N3CCNCC3)c2)C(=O)N[C@@H](C(C)C)C(=O)N2C[C@H](O)C[C@H]2C(=O)N[C@@H]([C@@H](C)O)C(=O)N[C@@H]([C@@H](C)O)C(=O)N2CC[C@H](O)[C@H]2C(=O)N[C@@H]([C@H](O)CC(N)=O)C(=O)NCC(=O)N[C@@H]([C@@H](C)O)C(=O)N[C@@H](CCCN)C(=O)O1 (stereo partly drawn) (T[ξA][X2]V[Hyp]TT[Pro(3S-OH)][Gln(3R-OH)]GT[Orn]; linker N-C via X1),0.97,1,0.5,1,1,46,,,,,,
CCCCCCCCCCCCC[C@H](CC(=O)N[C@H](C(=O)N[C@@H](C)C(=O)N[C@@H](Cc1ccc(OCC(=O)O)c(NC(=O)CCN)c1)C(=O)N[C@H](C(=O)N1C[C@H](O)C[C@H]1C(=O)N[C@@H](C(=O)N[C@H](C(=O)N1CC[C@H](O)[C@H]1C(=O)N[C@H](C(=O)NCC(=O)N[C@H](C(N)=O)[C@@H](C)O)[C@H](O)CC(N)=O)[C@@H](C)O)[C@@H](C)O)C(C)C)[C@@H](C)O)OC(=O)[C@@H](C)CCCN.Cl,0.72,0.5,0.125,0.5,0.5,23,,,,,,
CCCCCCCCCCCCC[C@H](CC(=O)N[C@@H](C(=O)N[C@H](C)C(=O)N[C@@H](Cc1ccc(O)c(NC(=O)C[C@H](N)C(=O)O)c1)C(=O)N[C@H](C(=O)N1C[C@H](O)C[C@H]1C(=O)N[C@@H](C(=O)N[C@H](C(=O)N1CC[C@H](O)[C@H]1C(=O)N[C@H](C(=O)NCC(=O)N[C@@H](C(N)=O)[C@@H](C)O)[C@H](O)CC(N)=O)[C@@H](C)O)[C@@H](C)O)C(C)C)[C@@H](C)O)OC(=O)[C@@H](C)CCCN,0.8,0.5,0.25,1,0.5,75,,,,,,
C[C@@H]1[C@H](O)[C@@H](C)/C=C/C=C/C=C/C=C/C=C/C=C/C=C/[C@H](O[C@@H]2O[C@H](C)[C@@H](O)[C@H](N)[C@@H]2O)C[C@@H]2O[C@](O)(C[C@@H](O)C[C@@H](O)[C@H](O)CC[C@@H](O)C[C@@H](O)CC(=O)O[C@H]1C)C[C@H](O)[C@H]2C(=O)O [AMPHOTERICIN B],0.132,,,,,,,,,,,
CCCCCCCCCCCCC[C@H](CC(=O)N[C@@H](C(=O)N[C@H](C)C(=O)N[C@@H](Cc1ccc(O)c(NC(=O)[C@H](N)CO)c1)C(=O)N[C@H](C(=O)N1C[C@H](O)C[C@H]1C(=O)N[C@@H](C(=O)N[C@H](C(=O)N1CC[C@H](O)[C@H]1C(=O)N[C@H](C(=O)NCC(=O)N[C@@H](C(N)=O)[C@@H](C)O)[C@H](O)CC(N)=O)[C@@H](C)O)[C@@H](C)O)C(C)C)[C@@H](C)O)OC(=O)[C@@H](C)CCCN,,2,0.5,2,1,84,,,,,,
CCCCCCCCCCCCC[C@@H]1CC(=O)N[C@@H]([C@@H](C)O)C(=O)N[C@@H](C)C(=O)N[C@@H](Cc2ccc(O)c(NC(=O)CCC(=O)O)c2)C(=O)N[C@@H](C(C)C)C(=O)N2C[C@H](O)C[C@H]2C(=O)N[C@@H]([C@@H](C)O)C(=O)N[C@@H]([C@@H](C)O)C(=O)N2CC[C@H](O)[C@H]2C(=O)N[C@@H]([C@H](O)CC(N)=O)C(=O)NCC(=O)N[C@@H]([C@@H](C)O)C(=O)N[C@@H](CCCN)C(=O)O1 (TA[X3]V[Hyp]TT[Pro(3S-OH)][Gln(3R-OH)]GT[Orn]; linker N-C via X1),,0.5,0.25,1,0.5,79,,,,,,
CCCCCCCCCCCCC[C@H](CC(=O)N[C@H](C(=O)N[C@H](C)C(=O)N[C@@H](Cc1ccc(OCC(=O)NCCN)cc1)C(=O)N[C@H](C(=O)N1C[C@H](O)C[C@H]1C(=O)N[C@H](C(=O)N[C@H](C(=O)N1CC[C@H](O)[C@H]1C(=O)N[C@H](C(=O)NCC(=O)N[C@H](C(N)=O)[C@@H](C)O)[C@H](O)CC(N)=O)[C@@H](C)O)[C@@H](C)O)C(C)C)[C@@H](C)O)OC(=O)[C@@H](C)CCCN.Cl,,1,0.5,1,1,45,,,,,,
CCCCCCCCCCCCC[C@H](CC(=O)N[C@@H](C(=O)N[C@H](C)C(=O)N[C@@H](Cc1ccc(OCC(=O)O)cc1)C(=O)N[C@H](C(=O)N1C[C@H](O)C[C@H]1C(=O)N[C@@H](C(=O)N[C@H](C(=O)N1CC[C@H](O)[C@H]1C(=O)N[C@H](C(=O)NCC(=O)N[C@@H](C(N)=O)[C@@H](C)O)[C@H](O)CC(N)=O)[C@@H](C)O)[C@@H](C)O)C(C)C)[C@@H](C)O)OC(=O)[C@@H](C)CCCN,,1,0.125,0.5,0.5,76,,,,,,
CCCCCCCCCCCCC[C@H](CC(=O)N[C@@H](C(=O)N[C@H](C)C(=O)N[C@@H](Cc1ccc(OCC(=O)N(C)C)cc1)C(=O)N[C@H](C(=O)N1C[C@H](O)C[C@H]1C(=O)N[C@@H](C(=O)N[C@H](C(=O)N1CC[C@H](O)[C@H]1C(=O)N[C@H](C(=O)NCC(=O)N[C@@H](C(N)=O)[C@@H](C)O)[C@H](O)CC(N)=O)[C@@H](C)O)[C@@H](C)O)C(C)C)[C@@H](C)O)OC(=O)[C@@H](C)CCCN,,1,0.25,1,0.5,85,,,,,,
